Results as given in ChEMBL document CHEMBL1139371, “Total synthesis and biological evaluation of tubulysin U, tubulysin V, and their analogues” (J Med Chem, 2009).

Key:
[1] = Inhibition of tubulin polymerization
[2] = tested on: MCF7; test: Antiproliferative activity against human MCF7 cells after 4 days by SRB assay; assay type: functional, cell-based; conditions: MCF7, 96 h
Procedure, shortened: (§1)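 Compounds were tested as HCl salts and dosed from DMSO. Cells were 1A9 ovarian and MCF-7 breast cancer lines. IC50 is the mean of two independent determinations.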

[3] = tested on: 1A9; test: Antiproliferative activity against human 1A9 cells after 4 days by SRB assay; assay type: functional, cell-based; conditions: 1A9, 96 h; procedure, shortened: as §1
[4] = Anticancer activity against human KBV1 cells expressing P-gp; assay type: functional, cell-based; conditions: KB-V1

Row | SMILES | IC50 [1] [nM] | IC50 [2] [nM] | IC50 [3] [nM] | IC50 [4] [nM]
1 | CC[C@H](C)[C@H](NC(=O)[C@@H](C)N(C)C)C(=O)N[C@H](CC(=O)c1nc(C(=O)N[C@@H](Cc2ccccc2)CC(C)(C)C(=O)O)cs1)C(C)C | 8500 | 12200 | 14200 | –
2 | CN[C@H](C(=O)N[C@H](C(=O)N(C)[C@H](/C=C(\C)C(=O)O)C(C)C)C(C)(C)C)C(C)(C)c1ccccc1 [TALTOBULIN] | 700 | 0.15 | 0.2 | –
3 | CC[C@H](C)[C@H](NC(=O)[C@@H](C)N(C)C)C(=O)NC(CC(=O)c1nc(C(=O)N[C@H](CCC(=O)O)Cc2ccccc2)cs1)C(C)C (single isomer, unassigned) | 12500 | 170 | 300 | –
4 | CC[C@H](C)[C@H](NC(=O)[C@H]1CCCCN1C)C(=O)N[C@H](C[C@@H](OC(C)=O)c1nc(C(=O)N[C@@H](Cc2ccccc2)C[C@H](C)C(=O)O)cs1)C(C)C [TUBULYSIN U] | 1900 | 0.4 | 0.65 | –
5 | CC[C@H](C)[C@H](NC(=O)[C@H]1CCCCN1C)C(=O)N[C@H](C[C@@H](O)c1nc(C(=O)N[C@@H](Cc2ccccc2)C[C@H](C)C(=O)O)cs1)C(C)C [TUBULYSIN V] | 1100 | 240 | 120 | –
6 | CC[C@H](C)[C@H](NC(=O)[C@@H](C)N(C)C)C(=O)N[C@H](CC(=O)c1nc(C(=O)N[C@@H](Cc2ccccc2)C[C@H](C)C(=O)O)cs1)C(C)C | 3600 | – | > 50000 | –
7 | CC[C@H](C)[C@H](NC(=O)[C@H]1CCCCN1C)C(=O)N(COC(=O)CC(C)C)[C@H](C[C@@H](OC(C)=O)c1nc(C(=O)N[C@@H](Cc2ccccc2)C[C@H](C)C(=O)O)cs1)C(C)C [TUBULYSIN D] | – | – | – | 0.31
8 | CC[C@H](C)[C@H](NC(=O)[C@H]1CCCCN1C)C(=O)N[C@H](C[C@H](O)c1nc(C(=O)N[C@@H](Cc2ccccc2)C[C@H](C)C(=O)O)cs1)C(C)C | 1300 | 8100 | 5100 | –
